Shown are actives, neighbours in structure and some others; about 6.8% of the full set was active somewhere.
core dimer inh = blocks dimerization of HCV core protein | TR-FRET GST/Flag-core106 dimerization, 1536-well | inhibition, % at 5 µM | 300,000 tested, 0.33% active | AID 1899;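 active = inhibition above the mean of all tested compounds plus 3 SD, set per screening campaign, cut at about 45% in these data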
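Assay system: Tagged HCV core106 pair (GST and Flag) | Buffer or medium: KF-containing HEPES buffer, pH 7.45, DTT, CHAPS, BSA | Also added: Eu donor and XL665 acceptor anti-tag antibodies | Dosing: One concentration, 5 µM, in 0.5% DMSO | Timing: 4 h at 22.5 °C | Technique: TR-FRET 671 and 617 nm emission | Repeats: Singlicate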
HSF1 inhib = HSF1 inhibition | activity change, negative = inhibition, % at 7.5 µM (by protocol) | NIH3T3-HGL HSE-luciferase, MG132-induced, luminescence 8 h; hits give low values | AID 2098 | 300,000 tested, 0.77% active;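 active = more than half of replicate wells show activity change below -50%, luminescence cut by over half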;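 also: luciferase reports HSF-1 transcriptional activity via heat shock element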
ALR H2O2 inh = inhibitors of human sulfhydryl oxidase ALR. P55789. purified ALR, DTT oxidation, H2O2 HRP-luminol luminescence. inhibition, % (no concentration beside the values). 290,000 tested, 3.8% active. AID 485317;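 active = mean replicate inhibition above about 79%, with every replicate also reaching it, limit read from the data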
Target sequence (P55789 whole entry, looked up): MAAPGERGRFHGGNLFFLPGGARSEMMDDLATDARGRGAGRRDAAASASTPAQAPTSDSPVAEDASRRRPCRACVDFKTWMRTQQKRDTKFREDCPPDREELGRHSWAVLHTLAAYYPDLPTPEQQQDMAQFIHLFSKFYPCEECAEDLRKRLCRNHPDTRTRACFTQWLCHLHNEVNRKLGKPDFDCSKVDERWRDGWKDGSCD
AI-2 QS mod = modulators of Vibrio harveyi AI-2 quorum sensing system. Vibrio harveyi JMH597 AI-2 luminescence/OD600 ratio, 9 h; hits give low values; strain lacks LuxN and CqsS sensors; 0 = neutral-control median. activity change, % at 7.5 µM. 300,000 tested, 0.4% active; in the data active = activity change below about -75%, passing the limit was not always enough;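 also: luminescence divided by OD600 gain over 9 h not by final OD600 alone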
HSF1 activator = increases HSF-1 driven luciferase reporter signal; NIH3T3-HGL HSF-1 luciferase reporter, MG132, 8 h; 100% = twice DMSO control signal; activation, % at 9 µM; 300,000 tested, 1.7% active; AID 504408;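 active = mean replicate activation of at least 50% with a set share of replicates each reaching 50%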
PHOSPHO1 inh = inhibitors of human PHOSPHO1 phosphatase | recombinant PHOSPHO1, absorbance phosphatase assay | inhibition, % at 13.3 µM | 290,000 tested, 1.1% active; in the data active = inhibition above about 60%
Target sequence (Q8TCT1 whole entry, looked up): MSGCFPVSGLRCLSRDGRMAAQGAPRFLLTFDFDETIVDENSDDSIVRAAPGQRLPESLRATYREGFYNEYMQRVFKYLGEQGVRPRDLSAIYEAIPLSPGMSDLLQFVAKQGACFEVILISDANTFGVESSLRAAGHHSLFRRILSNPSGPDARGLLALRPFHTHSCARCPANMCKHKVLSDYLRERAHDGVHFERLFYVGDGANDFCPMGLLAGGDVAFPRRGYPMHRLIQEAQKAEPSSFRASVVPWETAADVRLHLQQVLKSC
Of the large screens only hits and unclear results are named; the others gave an inactive call.

CCN1C(=NCCCOC(C)C)N[C@@H](CCc2ccccc2)[C@H](C(=O)NCCCOC(C)C)[C@H]1C	none (no result: core dimer inh, HSF1 inhib, AI-2 QS mod, HSF1 activator, PHOSPHO1 inh)
CCCCc1cc(O)c(CCCC)c(O)c1	HSF1 activator 182
COc1ccc(-n2c(SCC(=O)NCc3ccco3)nc3sc4c(c3c2=O)CCN(C)C4)cc1	ALR H2O2 inh 98
COc1ccccc1-c1n[nH]c(=S)n1-c1ccccc1	ALR H2O2 inh 93, PHOSPHO1 inh 89
COc1ccc(-n2ccnc(SCC(=O)NC3CCCCC3)c2=O)cc1	ALR H2O2 inh 98.3
O=C(/C=C/c1ccc2c(c1)OCO2)Nc1nncs1	HSF1 activator 52.8 (no result: ALR H2O2 inh)
CC(C)(C)NC(=O)NC(=O)COc1ccc(Br)cc1Br	HSF1 activator 74
CCn1cc(CN2CCN(Cc3ccsc3)C(CCO)C2)cn1 (configuration not stated)	none (no result: ALR H2O2 inh)
CCOC(=O)C1CCN(C(C(=O)Nc2ccc3c(c2)OCCO3)c2ccccc2)CC1 (configuration not stated)	none
COc1ccc(/C(C)=N/NC(=S)NCc2ccco2)cc1	HSF1 activator 73
O=c1ccc(Cl)n[nH]1	none (no result: ALR H2O2 inh)
Cc1ccc(Cn2c(SCC(=O)N/N=C/c3ccc(C)o3)nc3ccccc32)cc1	PHOSPHO1 inh 91
Fc1ccc(CSc2ccc(-c3ccco3)nn2)cc1	ALR H2O2 inh 98
O=C(COc1ccc2cc(-c3ccccc3)c(=O)oc2c1)NCC1CCC(C(=O)O)CC1 (configuration not stated)	none
O=C(CN(c1ccccc1)S(=O)(=O)c1ccccc1[N+](=O)[O-])N1CCCC1	none
N#Cc1c(-c2ccco2)c2c([nH]c1=S)CCCC2	PHOSPHO1 inh 62
Cc1ccc2c(c1)C1CC(C)(O2)N(c2cccc(C(=O)N3CCN(c4ccccn4)CC3)c2)C(=O)N1 (configuration not stated)	none
COc1ccc(CCNC(=O)CSc2ccc(-c3ccco3)nn2)cc1	HSF1 inhib -69
O=c1c2ccccc2nc(/C=C/c2ccc([N+](=O)[O-])o2)n1CCCO	AI-2 QS mod -84.2
Cc1ccc(S(=O)(=O)N2CCN(C(=O)c3ccc(Br)o3)CC2)c(C)c1	none
O=C(CSc1nc2ccccc2[nH]1)N=Nc1c(O)[nH]c2ccccc12	ALR H2O2 inh 96
C/C(CC(=O)Nc1ccc(N(C)C)cc1)=N\NC(=O)c1ccccn1	ALR H2O2 inh 96 (no result: HSF1 inhib, HSF1 activator)
Oc1cccnc1Sc1cccc(C(F)(F)F)c1	HSF1 activator 86 (no result: PHOSPHO1 inh)
O=C(c1ccc(F)cc1)C1CCN(Cc2ccc(F)cc2)CC1	none
C=CCOc1ccc(C=NNc2ccc(S(=O)(=O)Nc3ccccc3C(=O)O)cc2[N+](=O)[O-])cc1OC	ALR H2O2 inh 90 (no result: core dimer inh, HSF1 inhib, AI-2 QS mod, HSF1 activator, PHOSPHO1 inh)
COc1ccc(C(=O)Nc2cccc(C(=O)N3CCCCC3)c2)cc1	PHOSPHO1 inh 66
COc1cc2c(cc1OC)CC(C(=O)NCc1ccccc1)NC2 (configuration not stated)	none
Cc1ccc(O)c(NC(=O)c2ccc3c(c2)C(=O)N(Cc2cccnc2)C3=O)c1	PHOSPHO1 inh 62.8
O=C(CSc1nnc(CNC(=O)c2cccs2)o1)NCc1ccc(F)cc1	HSF1 inhib -55
O=C(COC(=O)c1ccc(S(=O)(=O)NCc2ccco2)cc1)Nc1ccc(Cl)cn1	none
O=S(=O)(Nc1nc(-c2ccccc2)cs1)c1cc(Cl)ccc1Cl	ALR H2O2 inh 90.4
O=C(c1c[nH]c2ccccc2c1=O)N1CCCCCC1	none
Cc1ccc(C)c(S(=O)(=O)c2c(N)n(/N=C/c3ccco3)c3nc4ccccc4nc23)c1	HSF1 activator 52.0
Cc1ccc(Nc2cc(C)nc(NCc3ccccc3)n2)cc1	AI-2 QS mod -91.6
C=CCn1c(SCC(=O)Nc2sc3c(c2C#N)CCC3)nnc1C1COc2ccccc2O1 (configuration not stated)	core dimer inh 47 (no result: ALR H2O2 inh)
CCc1ccc2c(c1)/C(=C/C(=O)c1cccs1)C(=O)N2	none
CCCN1Cc2cccc(C(=O)Nc3ccc4c(c3)OCO4)c2C1=O	none
COc1cc(NC(=S)NCc2ccco2)cc(OC)c1OC	none
COc1ccc(N2CCN(Cc3nc4scc(-c5cccs5)c4c(=O)[nH]3)CC2)cc1	none
CCCCCCCCCC(=O)Nc1cccnc1	none (no result: HSF1 inhib, HSF1 activator)
Cc1cc(C(=O)Nc2ccccc2Cl)n(-c2ccccc2)n1	none
Cc1nc(NC(=O)c2ccccc2)sc1Cc1ccc2c(c1)OCO2	none
O=C(Nc1nnc(-c2ccc3c(c2)CCCC3)o1)c1ccc(Cl)cc1Cl	none (no result: ALR H2O2 inh)
COc1ccc(C(=O)Nc2cccc(C)c2)cc1	HSF1 activator 62
COc1cc(N2Cc3ccccc3C2)ccc1C=O	core dimer inh 46.2
COCCn1c(SCC(=O)c2ccccc2)nc2c(c1=O)SC(C)C2 (configuration not stated)	ALR H2O2 inh 99
Cc1ccc(CN2CCSc3ccc(C(=O)NCc4ccccn4)cc32)cc1	ALR H2O2 inh 98
Cc1c(Cl)ccc2sc(NC(=O)CN3C(=O)c4ccccc4C3=O)nc12	AI-2 QS mod -95
CC(=O)Nc1ccccc1C(=O)C(=O)Nc1cccc(C(=O)N2CC(C)CC(C)C2)c1 (configuration not stated)	none
O=C(CSCCc1ccccn1)Nc1ccc(Br)cn1	ALR H2O2 inh 98.6
Cn1cc(C(=O)N2CCN(c3cccc(Cl)c3)CC2)c(=O)c2cc(S(=O)(=O)N3CCOCC3)ccc21	none
Cn1c2ccccc2c2ncn(CCCN3CCOCC3)c(=O)c21	none
O=C(Nc1ccncc1)c1ccc(NS(=O)(=O)c2ccc3[nH]c(=O)[nH]c3c2)cc1	none
Cn1c(=O)c(C(=O)COC(=O)c2cc(-c3ccco3)nc3ccccc23)c(N)n(Cc2ccccc2)c1=O	none
CC(C)CCn1c(N)c(S(=O)(=O)c2cccs2)c2nc3ccccc3nc21	HSF1 activator 104.5
CCOC(=O)N1CCN(C(=O)CCNS(=O)(=O)c2ccc3c(c2)c(=O)n(C)c(=O)n3C)CC1	none (no result: ALR H2O2 inh)
COC(=O)CSc1nc2sc3c(c2c(=O)n1-c1ccc(OC)cc1)CCN(C)C3	none (no result: core dimer inh, ALR H2O2 inh)
CC(C)NC(=O)C1(c2ccccc2)CC1(Cl)Cl (configuration not stated)	none
CC(C)c1ccc(CN2CCN(C(=O)CCl)CC2)cc1	PHOSPHO1 inh 62 (no result: core dimer inh, HSF1 inhib, ALR H2O2 inh, AI-2 QS mod, HSF1 activator)
Nc1nnc(N2CCCCC2)s1	ALR H2O2 inh 91
O=C(NCc1ccncc1)c1cccc(S(=O)(=O)Nc2ccc(SC(F)F)cc2)c1	none (no result: AI-2 QS mod, PHOSPHO1 inh)
CC(C)C[C@H](NC(=O)c1nc[nH]c1C(=O)NCc1ccccc1)C(=O)OCc1ccccc1	none
Cc1ccc(N(CC(O)COCc2ccco2)S(=O)(=O)c2ccc(C)cc2)cc1 (configuration not stated)	none
COc1ccc2[nH]c3c(=O)n(CCCCC(=O)N4CCCC4)c(=S)[nH]c3c2c1	PHOSPHO1 inh 100

Screening results from PubChem BioAssay.
